Measured values taken from ChEMBL document CHEMBL1126604, “Synthesis and antiviral activity of 5-thien-2-yl-2'-deoxyuridine analogues” (1993).
In brackets after ≈: the same amount, converted by molar mass.

Experiments:
Assay type in all cases: functional
Cytomegalovirus [1] = experiment: Minimum inhibitory concentration required to reduce cytomegalo virus (CMV (AD-169)) virus-induced cytopathicity by 50%; details: Human betaherpesvirus 5
Human alphaherpesvirus 3 [2] = experiment: Minimum inhibitory concentration required to reduce Varicella-Zoster virus (VZV (Oka)) virus-induced cytopathicity by 50%
Cytomegalovirus [3] = experiment: Minimum inhibitory concentration required to reduce cytomegalo virus (CMV (Davis)) virus-induced cytopathicity by 50%; details: Human betaherpesvirus 5
Mus musculus [4] = experiment: Survival of mice after intraperitoneal infection with HSV-1 (KOS) and oral administration of 100 mg/kg at day 3
In short: (§1)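 Mice were infected intraperitoneally with HSV-1 (KOS), 10 mice per group. Drug was given by oral gavage once daily for 5 days, starting on the day of infection, at 25, 100 or 250 mg/kg per day. Vehicle was a 90:10 suspension of Sirupus Simplex and propylene glycol; the placebo group got the same syrup. Surviving mice were counted over 20 days.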

Mus musculus [5] = experiment: Survival of mice after intraperitoneal infection with HSV-1 (KOS) and oral administration of 25 mg/kg at day 6; in short: as §1
Mus musculus [6] = experiment: Survival of mice after intraperitoneal infection with HSV-1 (KOS) and oral administration of 25 mg/kg at day 12; in short: as §1
Human alphaherpesvirus 3 [7] = experiment: Minimum inhibitory concentration required to reduce TK-VZV (07-1) virus-induced cytopathicity by 50%
Human alphaherpesvirus 1 [8] = experiment: Minimum inhibitory concentration required to reduce herpes simplex virus-1 (HSV-1 (McIntyre)) virus-induced cytopathicity by 50%
Mus musculus [9] = experiment: Survival of mice after intraperitoneal infection with HSV-1 (KOS) and oral administration of 25 mg/kg at day 0; in short: as §1
Human alphaherpesvirus 2 [10] = experiment: Minimum inhibitory concentration required to reduce herpes simplex virus-2 (HSV-2 (G)) virus-induced cytopathicity by 50%
Vaccinia virus = experiment: Minimum inhibitory concentration required to reduce vaccinia virus (VV) virus-induced cytopathicity by 50%; details: Orthopoxvirus vaccinia
Human alphaherpesvirus 1 [11] = experiment: Minimum inhibitory concentration required to reduce herpes simplex virus-1 (HSV-1 (KOS)) virus-induced cytopathicity by 50%
[12] = (§2) Minimum inhibitory concentration required to reduce virus-induced cell growth by 50%; details: Homo sapiens
Human alphaherpesvirus 2 [13] = experiment: Minimum inhibitory concentration required to reduce herpes simplex virus-2 (HSV-2 (Lyons)) virus-induced cytopathicity by 50%
Mus musculus [14] = experiment: Survival of mice after intraperitoneal infection with HSV-1 (KOS) and oral administration of 25 mg/kg at day 9; in short: as §1
Cell line [15] = experiment: Minimum concentration required to cause a microscopically detectable alteration of cell morphology; details: Homo sapiens
In short: (§3)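 Cytotoxicity read as the minimum concentration causing a microscopically detectable alteration of normal cell morphology. Cells were human embryonic skin-muscle (E6SM) or human embryonic lung (HEL), seeded in 96-well plates.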

Human alphaherpesvirus 2 [16] = experiment: Minimum inhibitory concentration required to reduce herpes simplex virus-2 (HSV-2 (196)) virus-induced cytopathicity by 50%
Mus musculus [17] = experiment: Survival of mice after intraperitoneal infection with HSV-1 (KOS) and oral administration of 250 mg/kg at day 9; in short: as §1
Mus musculus [18] = experiment: Survival of mice after intraperitoneal infection with HSV-1 (KOS) and oral administration of 100 mg/kg at day 0; in short: as §1
Mus musculus [19] = experiment: Survival of mice after intraperitoneal infection with HSV-1 (KOS) and oral administration of 250 mg/kg at day 12; in short: as §1
Mus musculus [20] = experiment: Survival of mice after intraperitoneal infection with HSV-1 (KOS) and oral administration of 100 mg/kg at day 12; in short: as §1
Mus musculus [21] = experiment: Survival of mice after intraperitoneal infection with HSV-1 (KOS) and oral administration of 25 mg/kg at day 3; in short: as §1
[22] = system: Vesicular stomatitis virus; experiment: Minimum inhibitory concentration required to reduce VSV virus-induced cytopathicity by 50%
Mus musculus [23] = experiment: Survival of mice after intraperitoneal infection with HSV-1 (KOS) and oral administration of 250 mg/kg at day 0; in short: as §1
Mus musculus [24] = experiment: Survival of mice after intraperitoneal infection with HSV-1 (KOS) and oral administration of 250 mg/kg at day 20; in short: as §1
Mus musculus [25] = experiment: Survival of mice after intraperitoneal infection with HSV-1 (KOS) and oral administration of 100 mg/kg at day 20; in short: as §1
Mus musculus [26] = experiment: Survival of mice after intraperitoneal infection with HSV-1 (KOS) and oral administration of 100 mg/kg at day 6; in short: as §1
Human alphaherpesvirus 1 [27] = experiment: Minimum inhibitory concentration required to reduce thymidine kinase deficient-HSV-1 (B2006) virus-induced cytopathicity by 50%
Mus musculus [28] = experiment: Survival of mice after intraperitoneal infection with HSV-1 (KOS) and oral administration of 25 mg/kg at day 20; in short: as §1
Mus musculus [29] = experiment: Survival of mice after intraperitoneal infection with HSV-1 (KOS) and oral administration of 250 mg/kg at day 3; in short: as §1
Human alphaherpesvirus 1 [30] = experiment: Minimum inhibitory concentration required to reduce thymidine kinase deficient-HSV-1 (VMW 1837) virus-induced cytopathicity by 50%
Mus musculus [31] = experiment: Survival of mice after intraperitoneal infection with HSV-1 (KOS) and oral administration of 250 mg/kg at day 6; in short: as §1
Mus musculus [32] = experiment: Survival of mice after intraperitoneal infection with HSV-1 (KOS) and oral administration of 100 mg/kg at day 9; in short: as §1
Human alphaherpesvirus 1 [33] = experiment: Minimum inhibitory concentration required to reduce herpes simplex virus-1 (HSV-1 (F)) virus-induced cytopathicity by 50%
Human alphaherpesvirus 3 [34] = experiment: Minimum inhibitory concentration required to reduce TK-VZV (YS/R) virus-induced cytopathicity by 50%
Human alphaherpesvirus 1 [35] = experiment: Minimum inhibitory concentration required to reduce TK-HSV-1 (B2006) virus-induced cytopathicity by 50%
Cell line [36] = experiment: as §2; details: Homo sapiens
In short: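 Cytotoxicity was measured as inhibition of cell growth in E6SM or HEL cells seeded in 96-well plates.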

Cell line [37] = experiment: Minimum concentration required to cause a microscopically detectable alteration of human cells morphology; in short: as §3

SMILES | MIC (Cytomegalovirus [1]) [µg/mL] | MIC (Human alphaherpesvirus 3 [2]) [µg/mL] | MIC (Cytomegalovirus [3]) [µg/mL] | MIC (Human alphaherpesvirus 3 [7]) [µg/mL] | MIC (Human alphaherpesvirus 1 [8]) [µg/mL] | MIC (Human alphaherpesvirus 2 [10]) [µg/mL] | MIC (Vaccinia virus) [µg/mL] | MIC (Human alphaherpesvirus 1 [11]) [µg/mL] | MIC [12] [µg/mL] | MIC (Human alphaherpesvirus 2 [13]) [µg/mL] | MIC (Cell line [15]) [µg/mL] | MIC (Human alphaherpesvirus 2 [16]) [µg/mL] | MIC [22] [µg/mL] | MIC (Human alphaherpesvirus 1 [27]) [µg/mL] | MIC (Human alphaherpesvirus 1 [30]) [µg/mL] | MIC (Human alphaherpesvirus 1 [33]) [µg/mL] | MIC (Human alphaherpesvirus 3 [34]) [µg/mL] | other results
O=c1[nH]c(=O)n(C2O[C@H](CO)[C@@H](O)[C@@H]2O)cc1-c1ccc(Br)s1 (some centres undefined) | 30 (≈ 74 µM) | 0.05 (≈ 0.123 µM) | 35 (≈ 86.4 µM) | 40 (≈ 98.7 µM) | 0.02 (≈ 0.0494 µM) | 70 (≈ 173 µM) | 20 (≈ 49.4 µM) | 0.08 (≈ 0.197 µM) | > 50 | 20 (≈ 49.4 µM) | > 40 | 70 (≈ 173 µM) | > 100 | > 100 | > 100 | 0.07 (≈ 0.173 µM) | 40 (≈ 98.7 µM) | No. of mice (Mus musculus [4]): 10; No. of mice (Mus musculus [5]): 10; No. of mice (Mus musculus [6]): 2; No. of mice (Mus musculus [9]): 10; No. of mice (Mus musculus [14]): 2; No. of mice (Mus musculus [17]): 5; No. of mice (Mus musculus [18]): 10; No. of mice (Mus musculus [19]): 5; No. of mice (Mus musculus [20]): 1; No. of mice (Mus musculus [21]): 10; No. of mice (Mus musculus [23]): 10; No. of mice (Mus musculus [24]): 5; No. of mice (Mus musculus [25]): 1; No. of mice (Mus musculus [26]): 8; No. of mice (Mus musculus [28]): 2; No. of mice (Mus musculus [29]): 10; No. of mice (Mus musculus [31]): 8; No. of mice (Mus musculus [32]): 1
C#Cc1ccc(-c2cn([C@H]3C[C@H](O)[C@@H](CO)O3)c(=O)[nH]c2=O)s1 | > 10 | 0.25 (≈ 0.748 µM) | > 10 | 5 (≈ 15 µM) | 0.2 (≈ 0.598 µM) | > 200 | > 200 | 0.4 (≈ 1.2 µM) | 14 (≈ 41.9 µM) | > 200 | 400 (≈ 1200 µM) | > 200 | > 200 | – | > 200 | 0.2 (≈ 0.598 µM) | 17 (≈ 50.8 µM) | MIC (Human alphaherpesvirus 1 [35]): > 200 µg/mL
O=c1[nH]c(=O)n([C@H]2C[C@H](O)[C@@H](CO)O2)cc1-c1cccs1 | 60 (≈ 193 µM) | 3 (≈ 9.67 µM) | 40 (≈ 129 µM) | 8 (≈ 25.8 µM) | 0.3 (≈ 0.967 µM) | 50 (≈ 161 µM) | 20 (≈ 64.4 µM) | 1.5 (≈ 4.83 µM) | 45 (≈ 145 µM) | 20 (≈ 64.4 µM) | 100 (≈ 322 µM) | 50 (≈ 161 µM) | > 100 | > 100 | > 100 | 0.35 (≈ 1.13 µM) | 30 (≈ 96.7 µM) | –
O=c1[nH]c(=O)n([C@H]2C[C@H](O)[C@@H](CO)O2)cc1-c1ccc([N+](=O)[O-])s1 | > 40 | 7 (≈ 19.7 µM) | > 40 | 40 (≈ 113 µM) | – | 150 (≈ 422 µM) | 150 (≈ 422 µM) | 2 (≈ 5.63 µM) | – | – | – | – | > 200 | > 200 | 150 (≈ 422 µM) | – | > 40 | MIC (Cell line [36]): > 50 µg/mL; MIC (Cell line [37]): > 200 µg/mL
C=Cc1ccc(-c2cn([C@H]3C[C@H](O)[C@@H](CO)O3)c(=O)[nH]c2=O)s1 | > 1 | 7 (≈ 20.8 µM) | > 1 | 7 (≈ 20.8 µM) | – | > 200 | 70 (≈ 208 µM) | 1 (≈ 2.97 µM) | 3.5 (≈ 10.4 µM) | – | 400 (≈ 1190 µM) | – | > 200 | > 200 | > 200 | – | 10 (≈ 29.7 µM) | –
Cc1ccc(-c2cn([C@H]3C[C@H](O)[C@@H](CO)O3)c(=O)[nH]c2=O)s1 | > 40 | 0.08 (≈ 0.247 µM) | > 40 | > 40 | 0.7 (≈ 2.16 µM) | 50 (≈ 154 µM) | > 200 | 0.2 (≈ 0.617 µM) | > 50 | 20 (≈ 61.7 µM) | > 200 | 150 (≈ 462 µM) | > 400 | 400 (≈ 1230 µM) | 150 (≈ 462 µM) | 0.2 (≈ 0.617 µM) | > 40 | –
O=c1[nH]c(=O)n([C@H]2C[C@H](O)[C@@H](CO)O2)cc1-c1ccoc1 | 80 (≈ 272 µM) | 50 (≈ 170 µM) | 80 (≈ 272 µM) | > 40 | 0.07 (≈ 0.238 µM) | 150 (≈ 510 µM) | > 40 | 0.5 (≈ 1.7 µM) | > 50 | 30 (≈ 102 µM) | – | 150 (≈ 510 µM) | > 200 | 100 (≈ 340 µM) | > 200 | 0.5 (≈ 1.7 µM) | > 40 | MIC (Cell line [37]): > 40 µg/mL
